SUMO1-SIM PPI = modulators of SUMO1 protein-protein interactions, primary screen, biochemical, uHTS. inhibition, % at 20 µM. hit rate 0.33% among 360,000. Small ubiquitin-related modifier 1 (Homo sapiens), P63165. AID 602429, 2012. SUMO1 binding to a labelled peptide, TR-FRET, 1 h; in the data active = inhibition above about 37%
Target sequence (P63165 whole entry, looked up): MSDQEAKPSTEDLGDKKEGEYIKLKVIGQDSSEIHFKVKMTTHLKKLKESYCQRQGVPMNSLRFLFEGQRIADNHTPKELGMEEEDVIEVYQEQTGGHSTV
LMPTP inh = LMPTP phosphatase inhibitors, primary screen, biochemical, fluorescence intensity, uHTS; Low molecular weight phosphotyrosine protein phosphatase (Homo sapiens), P24666; recombinant LMPTP-A, OMFP fluorogenic substrate; inhibition, % at 20 µM; hit rate 0.22% among 360,000; AID 651560, 2012;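 active = compounds that cut the enzyme signal by at least half of the control window in the single-dose screen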;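 also: plate controls were DMSO wells with enzyme plus substrate for no effect and substrate without enzyme for full effect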
Target sequence (P24666 whole entry, looked up): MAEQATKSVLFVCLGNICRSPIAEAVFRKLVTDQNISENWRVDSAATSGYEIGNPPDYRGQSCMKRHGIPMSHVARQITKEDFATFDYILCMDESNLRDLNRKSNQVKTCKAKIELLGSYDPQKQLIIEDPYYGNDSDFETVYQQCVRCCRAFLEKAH
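Test system – LMPTP-A enzyme · Amount – LMPTP-A at 0.625 nM final in the reaction · Buffer or medium – Bis-Tris pH 6.0, DTT, detergent · Reagent – OMFP 400 µM · Doses – single 20 µM dose · Schedule – reaction 50 min, room temperature, dark · Detection – fluorescence intensity of OMFP turnover product · Evaluation – percent inhibition versus substrate-only and uninhibited controls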
Scp1 inh = Scp-1 phosphatase inhibitors, primary screen, biochemical, colorimetric, uHTS. Carboxy-terminal domain RNA polymerase II polypeptide A small phosphatase 1 (Homo …. Recombinant Scp1, phosphopeptide, malachite green phosphate absorbance. inhibition, % at 20 µM. hit rate 0.88% among 340,000;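 active = inhibition above about 50% at 20 µM, limit read from the data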;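 also: plate controls were DMSO wells with enzyme for no effect and wells lacking enzyme for full effect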
Target sequence (Q9GZU7 76-261 limits assumed): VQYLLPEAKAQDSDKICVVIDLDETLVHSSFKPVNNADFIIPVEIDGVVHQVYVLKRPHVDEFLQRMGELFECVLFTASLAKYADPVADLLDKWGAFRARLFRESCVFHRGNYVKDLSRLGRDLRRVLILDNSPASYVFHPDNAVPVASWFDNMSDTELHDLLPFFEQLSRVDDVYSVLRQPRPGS
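Test system: SCP-1 phosphatase catalytic domain, residues 76-261; measured by: colorimetric phosphate reagent with accelerator and stabiliser, absorbance at 630 nm; timing: enzyme reaction 45 min at room temperature, colour 5 min, stabilisation 30 min; also added: Phosphorylated 17-residue peptide substrate; compound dosing: one concentration, 20 µM, with 1.0% DMSO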
DNMT1 inh = human DNMT1 methyltransferase inhibitors, primary screen, biochemical, molecular beacon, fluorescence, HinP1I cleavage, uHTS | DNA (cytosine-5)-methyltransferase 1 (Homo sapiens), P26358 | inhibition (reported as % activation of signal), % at 10 µM | hit rate 0.83% among 360,000; in the data active = inhibition above about 50%
HKDC1 inh = HKDC1 hexokinase inhibitors, primary screen, biochemical, fluorescence, uHTS; hit rate 0.16% among 340,000; inhibition, % at 20 µM; recombinant HKDC1, G6PDH/diaphorase resazurin coupled fluorescence; Q2TB90;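 active = inhibition above about 35% when tested at 20 µM, limit read from the data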;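 also: plate controls were DMSO wells with enzyme for no effect and DMSO wells lacking enzyme for full effect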
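Test system: Recombinant HKDC1 (HK5) hexokinase enzyme, produced in-house | Input: HKDC1 at 5 µg/mL | Buffer or medium: Tris pH 8.0 buffer with MgCl2, Tween-20, BSA, BME | Schedule: 90 min reaction incubation at room temperature, dark | Technique: Resazurin-to-resorufin fluorescence via G6PDH and diaphorase coupling, 525/613 nm | Controls: DMSO wells with and without enzyme mix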
STEP block = STEP phosphatase inhibitors, primary screen, biochemical, fluorescence intensity, uHTS. inhibition, % at 20 µM. recombinant STEP, OMFP fluorogenic substrate. AID 588621, 2011. Tyrosine-protein phosphatase non-receptor type 5 (Homo sapiens), P54829. hit rate 0.25% among 360,000;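 active = inhibition at 20 µM, scaled per plate between control wells, above about 37%, limit read from the data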;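 also: 0% = DMSO with enzyme and substrate and 100% = substrate only without enzyme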
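medium = Bis-Tris buffer pH 6.0, 2.5 mM DTT, 0.005% Tween 20 | test system = STEP (striatal-enriched tyrosine phosphatase) enzyme, cell-free | measure = normalized % inhibition | compound dosing = 20 µM, 1% DMSO | also added = 25 µM OMFP | schedule = reaction 20 min, ambient temperature | measured by = fluorescence read at 480 nm ex / 540 nm em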
* = called active by the depositor; ! = a repeat was not active. Most compounds without a hit are left out; they make up all but 1.8% or so of the library.

Screening O=C(Nc1ccccc1N1CCCC1)c1cccc(-c2cc3ccccc3oc2=O)c1 returned SUMO1-SIM PPI -2, LMPTP inh 3, Scp1 inh -2, DNMT1 inh 3, HKDC1 inh 0 and STEP block 8.
CC(C)CCNC(=O)C1CCC(CNS(=O)(=O)c2cccc3nsnc23)CC1 (stereo not drawn) was read as SUMO1-SIM PPI -35, LMPTP inh -1, Scp1 inh 0, DNMT1 inh 0, HKDC1 inh -3 and STEP block 0.
Cc1ccc(S(=O)(=O)Nc2ccc(S(=O)(=O)NCC3CCCO3)cc2)cc1 (stereo not drawn) was read as SUMO1-SIM PPI 4, LMPTP inh -1, Scp1 inh -6, DNMT1 inh 1, HKDC1 inh -2 and STEP block -4.
For c1ccc(OCCNc2ccn3nc(-c4cccs4)cc3n2)cc1 the results were SUMO1-SIM PPI 8, LMPTP inh 2, DNMT1 inh -15 and STEP block -2.
COc1ccc(-c2nn(-c3ccccc3)cc2C2CC(c3cccs3)=NN2C(=O)CCCC(=O)O)cc1 (stereo not drawn) was read as SUMO1-SIM PPI -11, LMPTP inh 1, Scp1 inh 17, DNMT1 inh -4, HKDC1 inh 14 and STEP block -2.
Screening COc1ccc(CC(=O)NNC(=O)c2ccco2)cc1OC returned SUMO1-SIM PPI 4, LMPTP inh -1, Scp1 inh 6, DNMT1 inh -1, HKDC1 inh -10 and STEP block -1.
For S=C(NCc1ccccc1)NCc1ccco1 the results were SUMO1-SIM PPI -3, LMPTP inh 1, Scp1 inh 9, DNMT1 inh 0, HKDC1 inh 0 and STEP block 0.
CC(=O)NC(=S)Nc1ccc(NC(=S)NC(=O)/C=C/c2ccco2)cc1 was read as SUMO1-SIM PPI -2, LMPTP inh 11, Scp1 inh -7, DNMT1 inh 8, HKDC1 inh -1 and STEP block 8.
O=C(COC(=O)CNC(=O)c1ccc(Cl)c([N+](=O)[O-])c1)NC(=O)c1ccccc1 was read as SUMO1-SIM PPI -20, LMPTP inh 1, Scp1 inh -8, DNMT1 inh 2, HKDC1 inh 2 and STEP block -1.
For CCCCN(CCCC)Cc1cc(=O)oc2ccc3ccccc3c12 the results were SUMO1-SIM PPI 3, LMPTP inh 5, DNMT1 inh 9 and STEP block 2.
CCn1c(SCC(=O)NC2CCCC2)nnc1-c1ccccn1 was read as SUMO1-SIM PPI 7, LMPTP inh 0, Scp1 inh -2, DNMT1 inh -4, HKDC1 inh -3 and STEP block -1.
`NS(=O)(=O)c1ccc(CNC(=O)COc2ccc3c4c(c(=O)oc3c2)CCCC4)cc1` gave SUMO1-SIM PPI 63*, LMPTP inh 0, Scp1 inh -1, DNMT1 inh -1, HKDC1 inh -3 and STEP block 3.
O=C(CSc1ncccn1)NC(=O)Cc1ccccc1 was read as SUMO1-SIM PPI 1, LMPTP inh -1, Scp1 inh -8, DNMT1 inh 3, HKDC1 inh -8 and STEP block 0.
For O=c1cc(-c2ccc(O)c(O)c2)oc2cc(O[C@@H]3O[C@H](CO)[C@@H](O)[C@H](O)[C@H]3O)cc(O)c12 the results were SUMO1-SIM PPI -16, LMPTP inh 1, Scp1 inh -2, DNMT1 inh 52*, HKDC1 inh 28 and STEP block 2.
O=C(COc1ccc(S(=O)(=O)N2CCCC2)cc1Cl)NCc1cccnc1 was read as SUMO1-SIM PPI 12, LMPTP inh 1, Scp1 inh -5, DNMT1 inh -1, HKDC1 inh -3 and STEP block -2.
For O=C(CSc1nc(-c2ccccc2)nc2c1Cc1ccccc1O2)Nc1ccc(C(=O)O)cc1 the results were SUMO1-SIM PPI 70*, LMPTP inh 79*, Scp1 inh 90*, DNMT1 inh 88*, HKDC1 inh 32 and STEP block 87*.
`CCC[n+]1c(C)sc2c3c(ccc21)CCCC3` gave SUMO1-SIM PPI 3, LMPTP inh 5, Scp1 inh 98*, DNMT1 inh 33, HKDC1 inh 3 and STEP block 2.
O=C1CN(C(=O)CSc2nnc(C3CC3)n2-c2ccccc2)c2ccccc2N1 was read as SUMO1-SIM PPI 1, LMPTP inh 0, Scp1 inh -5, DNMT1 inh 1, HKDC1 inh -3 and STEP block -3.
`CCCCN(C)C1=CC2=CC(=C(C#N)C#N)CCC2CC1` (stereo not drawn) gave SUMO1-SIM PPI 19, LMPTP inh 3, Scp1 inh -5, DNMT1 inh active, HKDC1 inh 16 and STEP block -271.
Screening NC(=S)NN=C1Cc2cccc3cccc1c23 returned SUMO1-SIM PPI -1, LMPTP inh 53*, Scp1 inh 8, DNMT1 inh 6, HKDC1 inh -3 and STEP block 2.
Screening Cc1cc(N2CCCC2)nc(-c2ccccc2O)n1 returned SUMO1-SIM PPI 69*, LMPTP inh 1, Scp1 inh -13, DNMT1 inh 0, HKDC1 inh -5 and STEP block 6.
For CCOC(=O)/C(=C\c1cccc(O)c1)c1nc2sc(C)c(C)c2c(=O)[nH]1 the results were SUMO1-SIM PPI -1, LMPTP inh 7, Scp1 inh 4, DNMT1 inh -8, HKDC1 inh 3 and STEP block 85*.
CC1(C)C2CC[C@]3(C)[C@H](C(=O)C=C4[C@@H]5C[C@@](C)(C(=O)O)CC[C@]5(C)CC[C@]43C)[C@@]2(C)CC[C@@H]1O[C@H]1O[C@H](C(=O)O)[C@@H](O)[C@H](O)[C@H]1O[C@@H]1O[C@H](C(=O)O)[C@@H](O)[C@H](O)[C@H]1O (stereo partly drawn) was read as SUMO1-SIM PPI 41*, LMPTP inh -2, DNMT1 inh 1 and STEP block -2.
`CCOc1ccc(NC(=O)c2ccc(CNc3c(N4CCCC4)c(=O)c3=O)cc2)cc1` gave SUMO1-SIM PPI 45*, LMPTP inh -1, Scp1 inh -2, DNMT1 inh 4, HKDC1 inh -6 and STEP block 0.
